Test results taken from ChEMBL document CHEMBL1795208 (J Med Chem, 2011).

Experiments:
Type in all cases: functional, cell-based
SK-BR-3 = assay: Antiproliferative activity against human SKBR3 cells expressing HER2 after 72 hrs by MTS/PMS assay; details: SK-BR-3, 72 h
Summary of the method: (§1)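 Cells kept in Advanced DMEM/F12 (1:1) with non-essential amino acids, 2 mM L-glutamine, penicillin, streptomycin and 10% FBS at 37 °C, 5% CO2. Seeded at 2000/well, attached overnight. Compound added in DMSO across a concentration range (1% DMSO final) for 72 h. Viable cells read by MTS/PMS and normalized to 1% DMSO controls (100%). IC50 taken from separate triplicate experiments.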

MCF7 = assay: Antiproliferative activity against human MCF7 cells expressing estrogen receptor after 72 hrs by MTS/PMS assay; details: MCF7, 72 h; summary of the method: as §1
[1] = Antiproliferative activity against human androgen-dependent LNCaP-LN3 cells after 72 hrs by MTS/PMS assay; details: LNCaP-LN3, 72 h; summary of the method: as §1
[2] = Antiproliferative activity against human androgen-independent PC3MM2 cells after 72 hrs by MTS/PMS assay; details: PC3MM2, 72 h; summary of the method: as §1
B16-F10 = assay: Antiproliferative activity against mouse B16F10 cells after 72 hrs by MTS/PMS assay; details: B16-F10, 72 h; summary of the method: as §1
SK-MEL-28 = assay: Antiproliferative activity against human SK-MEL-28 cells after 72 hrs by MTS/PMS assay; details: SK-MEL-28, 72 h; summary of the method: as §1
[3] = Antiproliferative activity against human MDA1986 cells after 72 hrs by MTS/PMS assay; details: MDA1986, 72 h; summary of the method: as §1
[4] = Antiproliferative activity against human JMAR cells after 72 hrs by MTS/PMS assay; summary of the method: as §1

**Q.** With `COc1cccc(-c2cc(C(=O)Nc3cc4cc(OC)c(OC5CCCN(C)C5)c(C)c4oc3=O)ccc2OC)c1` (centres undefined) as the compound, how does the IC50 (SK-BR-3) read?
**A.** 1.49 µM

**Q.** And the IC50 (MCF7)?
**A.** 1.41 µM

**Q.** And the IC50 [1]?
**A.** 10.5 µM

**Q.** And the IC50 [2]?
**A.** 6.86 µM

**Q.** And the IC50 (B16-F10)?
**A.** 2.67 µM

**Q.** And the IC50 (SK-MEL-28)?
**A.** 5.86 µM

**Q.** And the IC50 [3]?
**A.** 13.2 µM

**Q.** And the IC50 [4]?
**A.** 19.1 µM

**Q.** With `COc1cccc(-c2cc(C(=O)Nc3cc4cc(OC)c(O)c(C)c4oc3=O)ccc2OC)c1` as the compound, how does the IC50 (SK-BR-3) read?
**A.** 3.23 µM

**Q.** What about the IC50 (MCF7) of the same compound?
**A.** 11.7 µM

**Q.** What about the IC50 [1] of the same compound?
**A.** 15.8 µM

**Q.** And the IC50 [2]?
**A.** 11.2 µM

**Q.** And the IC50 (B16-F10)?
**A.** 5.77 µM

**Q.** And the IC50 (SK-MEL-28)?
**A.** 12.4 µM

**Q.** What about the IC50 [3] of the same compound?
**A.** 6.7 µM

**Q.** What about the IC50 [4] of the same compound?
**A.** 24.6 µM

**Q.** For `COc1cccc(-c2cc(C(=O)Nc3cc4cc(OC)c(OC5CCNCC5)c(C)c4oc3=O)ccc2OC)c1`, which IC50 (SK-BR-3) is on record?
**A.** 1.2 µM

**Q.** What about the IC50 (MCF7) of the same compound?
**A.** 2.82 µM

**Q.** What about the IC50 [1] of the same compound?
**A.** 5.27 µM

**Q.** And the IC50 [2]?
**A.** 4.02 µM

**Q.** And the IC50 (B16-F10)?
**A.** 1.84 µM

**Q.** What about the IC50 (SK-MEL-28) of the same compound?
**A.** 5.75 µM

**Q.** What about the IC50 [3] of the same compound?
**A.** 14.6 µM

**Q.** And the IC50 [4]?
**A.** 10.9 µM

**Q.** For `COc1cccc(-c2cc(C(=O)Nc3cc4ccc(OC5CNC[C@@H](O)[C@H]5O)c(C)c4oc3=O)ccc2OC)c1` (some centres undefined), which IC50 (SK-BR-3) is on record?
**A.** 2.91 µM

**Q.** What about the IC50 (MCF7) of the same compound?
**A.** 2.07 µM

**Q.** And the IC50 [1]?
**A.** 4.9 µM

**Q.** And the IC50 [2]?
**A.** 6.33 µM

**Q.** What about the IC50 (B16-F10) of the same compound?
**A.** 2.8 µM

**Q.** What about the IC50 (SK-MEL-28) of the same compound?
**A.** 6.14 µM

**Q.** And the IC50 [3]?
**A.** 5.6 µM

**Q.** And the IC50 [4]?
**A.** 5.89 µM

**Q.** Which IC50 (SK-BR-3) does the source give for `COc1cccc(-c2cc(C(=O)Nc3cc4cc(OC)c(OC5CN(C)C[C@@H](O)[C@H]5O)c(C)c4oc3=O)ccc2OC)c1` (some centres undefined) here?
**A.** 2.77 µM

**Q.** And the IC50 (MCF7)?
**A.** 2.01 µM

**Q.** What about the IC50 [1] of the same compound?
**A.** 4.69 µM

**Q.** And the IC50 [2]?
**A.** 4.17 µM

**Q.** And the IC50 (B16-F10)?
**A.** 2.81 µM

**Q.** And the IC50 (SK-MEL-28)?
**A.** 5.73 µM

**Q.** And the IC50 [3]?
**A.** 12.8 µM

**Q.** What about the IC50 [4] of the same compound?
**A.** 24.5 µM

**Q.** Which IC50 (SK-BR-3) does the source give for `COc1cccc(-c2cc(C(=O)Nc3cc4ccc(OC5CC(C)(C)C[C@@H](O)[C@H]5O)c(C)c4oc3=O)ccc2OC)c1` (some centres undefined) here?
**A.** > 100 µM

**Q.** And the IC50 (MCF7)?
**A.** > 100 µM

**Q.** And the IC50 [1]?
**A.** 1.24 µM

**Q.** What about the IC50 [2] of the same compound?
**A.** 2.49 µM

**Q.** What about the IC50 (B16-F10) of the same compound?
**A.** 15.9 µM

**Q.** What about the IC50 (SK-MEL-28) of the same compound?
**A.** 3.47 µM

**Q.** What about the IC50 [3] of the same compound?
**A.** 18.8 µM

**Q.** And the IC50 [4]?
**A.** 8.5 µM

**Q.** For `COc1cccc(-c2cc(C(=O)Nc3cc4ccc(OC5C=CCNC5)c(C)c4oc3=O)ccc2OC)c1` (centres undefined), which IC50 (SK-BR-3) is on record?
**A.** 1.61 µM

**Q.** And the IC50 (MCF7)?
**A.** 1.73 µM

**Q.** And the IC50 [1]?
**A.** 4.27 µM

**Q.** What about the IC50 [2] of the same compound?
**A.** 4.4 µM

**Q.** What about the IC50 (B16-F10) of the same compound?
**A.** 2.94 µM

**Q.** And the IC50 (SK-MEL-28)?
**A.** 5.41 µM

**Q.** And the IC50 [3]?
**A.** 6.54 µM

**Q.** What about the IC50 [4] of the same compound?
**A.** 3.4 µM

**Q.** Which IC50 (SK-BR-3) does the source give for `COc1cccc(-c2cc(C(=O)Nc3cc4ccc(OC5CCNCC5)c(OC)c4oc3=O)ccc2OC)c1` here?
**A.** 1.79 µM

**Q.** And the IC50 (MCF7)?
**A.** 3.23 µM

**Q.** And the IC50 [1]?
**A.** 10.8 µM

**Q.** And the IC50 [2]?
**A.** 8.47 µM

**Q.** What about the IC50 (B16-F10) of the same compound?
**A.** 2.14 µM

**Q.** And the IC50 (SK-MEL-28)?
**A.** 16.4 µM

**Q.** What about the IC50 [3] of the same compound?
**A.** 10.9 µM

**Q.** What about the IC50 [4] of the same compound?
**A.** 12.6 µM

**Q.** What does the source list for `COc1cccc(-c2cc(C(=O)Nc3cc4ccc(OC5CN(C)C[C@@H](O)[C@H]5O)c(OC)c4oc3=O)ccc2OC)c1` (some centres undefined)?
**A.** IC50 (SK-BR-3): 6.64 µM; IC50 (MCF7): 11 µM; IC50 [1]: 1.5 µM; IC50 [2]: 3.52 µM; IC50 (B16-F10): 6.58 µM; IC50 (SK-MEL-28): 5.9 µM; IC50 [3]: 5.9 µM; IC50 [4]: 6.7 µM

**Q.** What does the source list for `COc1cccc(-c2cc(C(=O)Nc3cc4ccc(OC5CCCN(C)C5)c(OC)c4oc3=O)ccc2OC)c1` (centres undefined)?
**A.** IC50 (SK-BR-3): 1.4 µM; IC50 (MCF7): 1.38 µM; IC50 [1]: 1.78 µM; IC50 [2]: 2.16 µM; IC50 (B16-F10): 1.51 µM; IC50 (SK-MEL-28): 7.14 µM; IC50 [3]: 11.4 µM; IC50 [4]: 7.5 µM

**Q.** Which IC50 (SK-BR-3) does the source give for `COc1cccc(-c2cc(C(=O)Nc3cc4ccc(OC5CCCN(C(C)=O)C5)c(C)c4oc3=O)ccc2OC)c1` (centres undefined) here?
**A.** > 50 µM

**Q.** And the IC50 (MCF7)?
**A.** > 50 µM

**Q.** And the IC50 [1]?
**A.** 1.23 µM

**Q.** And the IC50 [2]?
**A.** 3.42 µM

**Q.** What about the IC50 (B16-F10) of the same compound?
**A.** 12.4 µM

**Q.** And the IC50 (SK-MEL-28)?
**A.** 20.9 µM

**Q.** And the IC50 [3]?
**A.** 22.4 µM

**Q.** And the IC50 [4]?
**A.** 15.1 µM

**Q.** Which results are given for `COc1cccc(-c2cc(C(=O)Nc3cc4ccc(OC5CC(C)C[C@@H](O)[C@H]5O)c(C)c4oc3=O)ccc2OC)c1` (some centres undefined)?
**A.** IC50 (SK-BR-3): > 100 µM; IC50 (MCF7): > 100 µM; IC50 [1]: 1.14 µM; IC50 [2]: 4.09 µM; IC50 (B16-F10): 2.5 µM; IC50 (SK-MEL-28): 11.4 µM; IC50 [3]: 6.74 µM; IC50 [4]: 2.73 µM

**Q.** Which IC50 (SK-BR-3) does the source give for `COc1cccc(-c2cc(C(=O)Nc3cc4ccc(OC5C=CCN(C)C5)c(C)c4oc3=O)ccc2OC)c1` (centres undefined) here?
**A.** 2.92 µM

**Q.** What about the IC50 (MCF7) of the same compound?
**A.** 5.29 µM

**Q.** What about the IC50 [1] of the same compound?
**A.** 1.22 µM

**Q.** And the IC50 [2]?
**A.** 1.73 µM

**Q.** What about the IC50 (B16-F10) of the same compound?
**A.** 6.4 µM

**Q.** What about the IC50 (SK-MEL-28) of the same compound?
**A.** 10.8 µM

**Q.** And the IC50 [3]?
**A.** 7.7 µM

**Q.** What about the IC50 [4] of the same compound?
**A.** 11.4 µM
